In brackets after ≈: the same amount, converted by molar mass. Where only a bound is given, the exact number is not on record here.

Data set [1] is described as follows: Cytotoxicity against human TZM-bl cells assessed as reduction in cell viability incubated for 3 days by XTT assay. Format: cell-based. As to conditions: TZM-bl cells, time 3 day; call rule not given here. In general terms: Tetrazolium assays rely on reduction of a dye to a coloured formazan, in cell work by metabolically active cells.
A short description of data set [2]: Cytotoxicity against human MT2 cells assessed as reduction in cell viability incubated for 4 days by XTT assay. The following applies: MT2 cells, time 4 day. Format: cell-based.
Data set [3] can be described thus: Induction viral infection in pseudovirus HIV1 ADA infected in dog Cf2Th-CCR5 cells incubated for overnight followed by pretreated for 30 mins and added to cells measured after 48 hrs by luciferase-based assay. Format: cell-based. The following applies: human immunodeficiency virus 1, cf2th-ccr5, 48.5 h.
The nature of data set [4]: Cytotoxicity against dog Cf2Th-CCR5 cells assessed as reduction in cell viability incubated for 48 hrs by XTT assay. Format: cell-based, Canis lupus familiaris. As to conditions: Cf2Th-CCR5 cells.
The subject of data set [5] is Human immunodeficiency virus 1. Description: Antiviral activity against pseudovirus HIV-1 HXB-2 harboring Env I424F mutant infected in human U87.CD4.CXCR4 cells assessed as reduction in viral infection pretreated for 30 mins before viral infection and measured after 3 days by luciferase based assay. The data set is classed as functional, cell-based, M:B_HXB2R. The essentials: (§1)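 Pseudoviruses made in HEK293T by co-transfecting an Env-deleted backbone (pSG3Δenv or pNL4-3.Luc.R-.E-) with an HXB-2 Env plasmid carrying single or double substitutions; Env sequences confirmed by sequencing. Virus pretreated 30 min with graded compound, added to U87-CD4-CXCR4 cells (1 × 10⁴/well, plated overnight), incubated 3 days. Cells lysed, luciferase measured, IC50 calculated.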

A short description of data set [6]: Solubility in 5% DMSO at pH 7.4 at 500 uM incubated for 90 mins in shaker by spectrophotometry. Format: physicochemical. The essentials:
(§2)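 DMSO stock diluted to 500 μM in universal aqueous buffer pH 7.4 with 2 or 5% DMSO final; quadruplicate, 90 min shaking at room temperature in filter plate, vacuum filtered; filtrate in 20% acetonitrile read by UV absorbance at six wavelengths. Filtrate/standard ratio binned as ~500, 100–500 or <100 μM.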

A short description of data set [7]: Solubility in 2 % DMSO at pH 7.4 at 500 uM incubated for 90 mins in shaker by spectrophotometry. Format: physicochemical. In outline: as §2
A short description of data set [8]: Apparent permeability across apical to basolateral side in human Caco2 cells incubated for 2 hrs by LC-MS/MS analysis. The data set is classed as ADME, cell-based, Caco-2. The following applies: Caco-2. In outline: (§3)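 Caco-2 monolayers grown three weeks to differentiate; compound in transport buffer pH 7.4 (glucose, 10 mM HEPES, HBSS) added apical (A-B) or basal (B-A) side, with or without 100 μM verapamil; 2 h incubation, both sides sampled. Lucifer yellow 100 μM on A side checks integrity (≤2% transport). Papp = (dQ/dt)/(C0 × A); efflux ratio = Papp(B→A)/Papp(A→B).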

Data set [9] in a line: Apparent permeability across basolateral to apical side in human Caco2 cells incubated for 2 hrs by LC-MS/MS analysis. The data set is classed as ADME, cell-based, Caco-2. The following applies: Caco-2. In outline:
as §3
(Passage across Caco-2 layers is used to estimate intestinal permeability.)

A short description of data set [10]: Metabolic stability in human liver microsomes assessed as parent compound remaining at 3 uM incubated for 120 mins by LC-MS/MS analysis. The data set is classed as ADME, Microsome. The following applies: read-out: Stabilty.
Data set [11] in a line: Metabolic stability in human liver microsomes assessed as intrinsic clearance at 3 uM incubated for 120 mins by LC-MS/MS analysis. The data set is classed as ADME, Microsome. As to conditions: read-out: CLH. Background: Liver microsomes are a subcellular fraction often used to study metabolism.
Data set [12] in a line: Protein binding in human plasma assessed as unbound fraction at 5 uM by LC-MS/MS analysis. The data set is classed as ADME, cell-free.
For the next data set, the target named is T1, Cytochrome P450 2B6 (Homo sapiens, UniProt P20813).
T1 sequence (P20813 whole entry): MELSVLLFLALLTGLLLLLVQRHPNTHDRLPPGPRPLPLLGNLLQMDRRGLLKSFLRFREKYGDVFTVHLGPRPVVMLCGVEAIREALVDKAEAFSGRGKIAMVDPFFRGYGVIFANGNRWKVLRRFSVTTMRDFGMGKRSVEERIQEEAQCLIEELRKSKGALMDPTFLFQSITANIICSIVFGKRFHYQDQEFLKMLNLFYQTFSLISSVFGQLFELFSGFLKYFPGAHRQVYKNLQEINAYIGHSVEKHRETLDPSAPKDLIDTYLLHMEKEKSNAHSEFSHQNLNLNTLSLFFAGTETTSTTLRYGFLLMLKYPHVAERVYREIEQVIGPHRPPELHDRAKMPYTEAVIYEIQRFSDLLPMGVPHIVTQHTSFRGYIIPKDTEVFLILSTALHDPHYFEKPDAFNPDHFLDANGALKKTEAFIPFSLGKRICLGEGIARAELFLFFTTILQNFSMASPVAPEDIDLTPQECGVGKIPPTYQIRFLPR
Kind of data set: Inhibition of human liver microsome CYP2B6 using bupropion as substrate incubated for 20 mins by LC-MS/MS analysis. Format: ADME, microsomes.

A further data set concerns the target Cytochrome P450 2C19 (Homo sapiens, UniProt P33261). Description: Inhibition of human liver microsome CYP2C19 using mephenytoin as substrate incubated for 20 mins by LC-MS/MS analysis. Format: ADME, microsomes.
In the next data set the target is Cytochrome P450 3A4 (Homo sapiens, UniProt P08684). Description: Inhibition of human liver microsome CYP3A4 using midazolam as substrate incubated for 20 mins by LC-MS/MS analysis. Format: ADME, microsomes.
Chain of Cytochrome P450 3A4 (P08684 whole entry): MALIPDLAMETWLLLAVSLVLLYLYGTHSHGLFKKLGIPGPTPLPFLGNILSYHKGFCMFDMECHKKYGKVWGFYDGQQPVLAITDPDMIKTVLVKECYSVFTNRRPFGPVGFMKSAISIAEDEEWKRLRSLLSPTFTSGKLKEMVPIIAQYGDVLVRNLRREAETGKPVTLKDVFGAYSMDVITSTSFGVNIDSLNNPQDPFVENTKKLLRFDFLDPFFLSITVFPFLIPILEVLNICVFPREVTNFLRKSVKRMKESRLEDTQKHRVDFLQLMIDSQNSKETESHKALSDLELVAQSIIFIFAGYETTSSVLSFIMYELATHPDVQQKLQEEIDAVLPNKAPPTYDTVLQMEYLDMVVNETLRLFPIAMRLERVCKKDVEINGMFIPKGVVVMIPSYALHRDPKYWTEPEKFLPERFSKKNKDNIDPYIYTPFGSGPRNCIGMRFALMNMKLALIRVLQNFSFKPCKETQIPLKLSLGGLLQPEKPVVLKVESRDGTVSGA
Data set [13] is described as follows: Cytotoxicity against human PBMC cells assessed as reduction in cell viability incubated for 1 hr followed by complete medium addition and measured after 48 hrs by XTT assay. The data set is classed as cell-based.
The subject of data set [14] is Human immunodeficiency virus 1. Kind of data set: Antiviral activity against HIV-1 3B infected in human H9 cells assessed as reduction in viral transmission to TZM-bl cells incubated for 48 hrs by luciferase based assay. The data set is classed as functional, organism-based. As to conditions: Human immunodeficiency virus 1, 3B, H9, 48 h.
In data set [15] the test system is Human immunodeficiency virus 1. Kind of data set: Antiviral activity against HIV-1 ADA infected in human MOLT-4 cells assessed as reduction in viral transmission to TZM-bl cells incubated for 48 hrs by luciferase based assay. Format: functional, organism-based. The following applies: Human immunodeficiency virus 1, ADA, MOLT-4, 48 h.
The test system of data set [16] is Human immunodeficiency virus 1. Description: Antiviral activity against pseudovirus HIV-1 HXB-2 harboring Env A204D mutant infected in human U87.CD4.CXCR4 cells assessed as reduction in viral infection pretreated for 30 mins before viral infection and measured after 3 days by luciferase based assay. Format: functional, cell-based, M:B_HXB2R. The essentials: as §1

Chain of Cytochrome P450 2C19 (P33261 whole entry): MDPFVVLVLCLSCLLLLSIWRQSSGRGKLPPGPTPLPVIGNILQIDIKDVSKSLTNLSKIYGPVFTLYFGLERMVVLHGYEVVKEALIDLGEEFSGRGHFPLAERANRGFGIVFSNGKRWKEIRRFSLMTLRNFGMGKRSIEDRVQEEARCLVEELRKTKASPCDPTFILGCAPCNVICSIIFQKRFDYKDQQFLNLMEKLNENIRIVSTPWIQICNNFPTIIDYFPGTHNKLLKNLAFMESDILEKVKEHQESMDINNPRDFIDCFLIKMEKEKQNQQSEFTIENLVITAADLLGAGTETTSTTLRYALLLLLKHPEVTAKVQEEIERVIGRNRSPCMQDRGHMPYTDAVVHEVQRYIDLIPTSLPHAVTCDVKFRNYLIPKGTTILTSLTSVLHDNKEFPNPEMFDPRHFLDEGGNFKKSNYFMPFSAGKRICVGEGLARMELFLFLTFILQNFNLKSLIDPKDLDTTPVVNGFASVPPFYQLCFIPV

For orientation: CC50 means the concentration that lowers cell viability or growth by half. By IC50 is commonly meant the point on the concentration scale where inhibition reaches its midpoint. A word on the solubility (kinetic): it is the concentration staying in solution when a stock, usually in DMSO, is diluted into the medium. What is called Papp A→B is how fast a substance crosses the layer from the apical side. What is called Papp B→A is the apparent permeability from the basolateral to the apical side of a cell layer. By fraction unbound is commonly meant free concentration divided by total concentration. Turning to `NC[C@H](NC(=O)c1ccc(-c2ccc(C(F)(F)F)c(F)c2)[nH]1)c1nc(CO)cs1`, in [1], the CC50 at 72 h stood at 21.9 µM. The CC50 at 96 h in data set [2] was 22.1 µM. Further, the Activity entry in data set [3] was “Non-Toxic”. The half-maximal cytotoxic concentration (CC50) at 48 h in data set [4] was found to be 34 µM. Besides, the half-maximal inhibitory concentration (IC50) is 0.88 µM in [5], > 25 µM at Cytochrome P450 2B6, > 25 µM on Cytochrome P450 2C19 and > 25 µM at Cytochrome P450 3A4. Also, the kinetic solubility at […], 500 µM in data set [6] and in data set [7] was 100 µM (≈ 42.8 µg/mL) in each case. Also, in [8], the Papp A→B at 2 h worked out at 0.602 ×10⁻⁶ cm/s. Moreover, the apparent permeability from basolateral to apical (Papp B→A) at 2 h in data set [9] was 17.7 ×10⁻⁶ cm/s. Also, the remaining at 2 h, 3 µM in data set [10] worked out at 88.5%. The microsomal CLint at 3 µM in data set [11] was found to be 1.8 µL/min/mg. In data set [12], the free fraction (fraction unbound) at 5 µM turned out to be 0.00949. For the same molecule, the CC50 at 49 h in data set [13] was 38.7 µM.
Regarding `NC[C@H](NC(=O)c1ccc(-c2cc(F)c(Cl)c(F)c2)[nH]1)c1nc(CO)cs1`, the CC50 at 72 h in [1] was found to be 42.1 µM. Also, the cytotoxic concentration (CC50) at 96 h in [2] is 32.6 µM. Moreover, the Activity result in [3] was “Non-Toxic”. In addition, the cytotoxic concentration (CC50) at 48 h in [4] was > 51 µM. Besides, the half-maximal inhibitory concentration (IC50) turned out to be 0.079 µM in data set [14], 0.44 µM in data set [15], 0.87 µM in data set [16] and 1.3 µM in data set [5]. The kinetic solubility at […], 500 µM in [6] came to 500 µM (≈ 206 µg/mL); in [7], 100 µM (≈ 41.3 µg/mL). The apical-to-basolateral permeability (Papp A→B) at 2 h in data set [8] came to 0.471 ×10⁻⁶ cm/s. Moreover, the Papp B→A at 2 h in [9] came to 17 ×10⁻⁶ cm/s. Also, the remaining at 2 h, 3 µM in [10] was 90.4%. Moreover, the microsomal CLint at 3 µM in data set [11] amounted to 1.6 µL/min/mg. Further, the free fraction (fraction unbound) at 5 µM in data set [12] was found to be 0.00281. The 50% cytotoxic concentration (CC50) at 49 h in data set [13] is 61 µM.

Source of the values: ChEMBL document CHEMBL4715822, “Structure-based lead optimization to improve antiviral potency and ADMET properties of phenyl-1H-pyrrole-carboxamide entry inhibitors targeted to HIV-1 gp120” (Eur J Med Chem, 2018).
